From ChEMBL document CHEMBL5543129, “Peptide Inhibitor Targeting the Extraterminal Domain in BRD4 Potently Suppresses Breast Cancer Both In Vitro and In Vivo” (J Med Chem, 2024) come the findings set out here.

Activity calls are given as the source filed them. No cut-off for these calls is given here. Square brackets hold non-standard residues; d marks the D form. Peptide text beside a SMILES is read from it. Hyp = O=C(O)[C@@H]1C[C@@H](O)CN1; Ahx = NCCCCCC(=O)O

The test system of data set [1] is MCF7. Description: Antitumor activity against human MCF7 cells xenografted in BALB/c nude mouse assessed as reduction in tumor weight at 12.5 mg/kg, ip administered every 2 days in presence of 12.5 mg/kg JMJD6 inhibitor. It is filed as functional, organism-based. Summed up: (§1)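 Female BALB/c nude mice given 5 × 10^6 cells sc (MCF7 mice with E2 10^-2 M every 2 days), randomised at ~50 mm3. Peptide 12.5 mg/kg ip (saline) every 2 days, plus JQ1 50 mg/kg ip (DMSO/10% HPBCD 1:10) every 2 days or iJMJD6 12.5 mg/kg ip (DMSO/PBS 1:20). Caliper volume every 2 days; tumours weighed at the end.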
(A xenograft is tissue or cells of one species grown in another, often human tumour cells in immunodeficient mice.)

Data set [2] concerns MCF7. Description: Antitumor activity against human MCF7 cells xenografted in BALB/c nude mouse assessed as reduction in tumor weight at 12.5 mg/kg, ip administered every 2 days in presence of 50 mg/kg JQ1. It is filed as functional, organism-based. Summed up:
as §1

In data set [3] the test system is MCF7. Description: Antitumor activity against human MCF7 cells xenografted in BALB/c nude mouse assessed as reduction in tumor weight at 12.5 mg/kg, ip administered every 2 days in presence of 2.5 mg/kg fulvestrant. In kind it is functional, organism-based. The gist of the method:
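MCF7 xenografts in female BALB/c nude mice on E2 (10^-2 M, every 2 days), randomised at ~50 mm3. Peptide 12.5 mg/kg ip every 2 days with fulvestrant 2.5 mg/kg sc (DMSO/corn oil 1:10) every 6 days. Caliper volume (1/2 × L × W²); tumours weighed at the end.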

Data set [4] concerns Mus musculus. Description: Downregulation of BRD4 mRNA expression in BALB/c mouse tumor xenografted with human MCF7 cells at 25 mg/kg, ip administered every 2 days by RT-qPCR analysis. In kind it is functional, organism-based.
The nature of data set [5]: Downregulation of N-myc protein expression in BALB/c mouse tumor xenografted with human MCF7 cells assessed as fold change in remaining N-myc level at 25 mg/kg, ip administered every 2 days by immunoblotting analysis. In kind it is functional. Summed up:
(§2)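 Tumours taken from xenograft mice dosed with peptide at 25 mg/kg ip every 2 days. […] Three repeats.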

In data set [6] the test system is MCF7. Description: Antitumor activity against human MCF7 cells xenografted in BALB/c nude mouse assessed as reduction in tumor volume at 12.5 mg/kg, ip administered every 2 days in presence of 50 mg/kg JQ1. It is filed as functional, organism-based. The gist of the method: as §1
For the next data set, the system named is BT-549. Description: Inhibition of colony formation in human BT-549 cells at 10 uM incubated for 2 weeks by crystal violet staining based assay. It is filed as functional, cell-based. The gist of the method:
(§3)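 Cells are seeded at 1 × 10^3/well and treated with peptide (10 μM) for 2 weeks, alone or with JQ1 5 μM, iJMJD6 10 μM, ICI 2.5 μM, or tamoxifen 3 μM (tamoxifen-resistant lines). Colonies are stained with crystal violet, dissolved in 10% acetic acid, and read at 590 nm. Three biological repeats.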

Data set [7] relates to MDA-MB-231. Description: Downregulation of […] gene expression in human MDA-MB-231 cells at 10 uM incubated for 6 hrs by RT-qPCR analysis. It is filed as functional, cell-based. The gist of the method: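 Cells treated with peptide (10 μM) for 6 h; c-Myc, N-myc and CCND1 mRNA measured by RT-qPCR. Three biological repeats.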
A general note: Real-time PCR tracks product formation cycle by cycle.

Data set [8] is described as follows: Toxicity in BALB/c mouse xenografted with human MDA-MB-231 cells assessed as change in lung weight at 12.5 mg/kg, ip administered every 2 days in presence of 50 mg/kg JQ1. In kind it is organism-based. As to conditions: in vivo, 48 h. Summed up: (§4)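 Female BALB/c nude mice (4–6 weeks) carried sc MDA-MB-231 xenografts (5 × 10^6 cells) and were randomized at about 50 mm3. Peptide (12.5 mg/kg ip in saline) and JQ1 (50 mg/kg ip, DMSO/10% HPBCD 1:10) were given every 2 days, alone or combined. Body weight was recorded, and heart, liver, spleen, lung and kidney morphology and weight were assessed.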

Data set [9] deals with MDA-MB-231. Description: Inhibition of colony formation in human MDA-MB-231 cells at 10 uM incubated for 2 weeks in presence of JMJD6 inhibitor by crystal violet staining based assay. It is filed as functional, cell-based. The gist of the method: as §3
Data set [10] relates to Mus musculus. Description: Downregulation of c-Myc mRNA expression in BALB/c mouse tumor xenografted with human MDA-MB-231 cells at 25 mg/kg, ip administered every 2 days by RT-qPCR analysis. It is filed as functional, organism-based. The gist of the method:
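Female BALB/c nude mice (4–6 weeks) implanted subcutaneously with 5 × 10^6 cells in PBS. For MCF7 grafts, estrogen (E2, 10–2 M) is brushed on every 2 days. Treatment starts at ~50 mm3 after randomization, with peptide in normal saline ip every 2 days. Tumour mRNA is measured by RT-qPCR.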

The test system of data set [11] is MCF7. Description: Antitumor activity against human MCF7 cells xenografted in BALB/c nude mouse assessed as reduction in tumor volume at 12.5 mg/kg, ip administered every 2 days in presence of 12.5 mg/kg JMJD6 inhibitor. In kind it is functional, organism-based. Summed up: as §1
The test system of a further data set is T47D. Description: Antiproliferative activity against human T47D cells at 10 uM incubated for 1 week in presence of fulvestrant by CellTiter 96 Aqueous One Solution based assay. The following applies: time 1.0 weeks. In kind it is functional, cell-based.
The nature of data set [12]: Toxicity in BALB/c mouse xenografted with human MCF7 cells assessed as change in spleen weight at 12.5 mg/kg, ip administered every 2 days in presence of 50 mg/kg JQ1. In kind it is organism-based. The following applies: in vivo, 48 h.
Data set [13] concerns MCF7. Description: Inhibition of colony formation in human MCF7 cells at 10 uM incubated for 2 weeks in presence of JMJD6 inhibitor by crystal violet staining based assay. It is filed as functional, cell-based. Summed up:
as §3

Data set [14] is described as follows: Downregulation of N-myc protein expression in BALB/c mouse tumor xenografted with human MDA-MB-231 cells assessed as fold change in remaining N-myc level at 25 mg/kg, ip administered every 2 days by immunoblotting analysis. It is filed as functional. The gist of the method: as §2
Data set [15] can be described thus: Downregulation of c-Myc protein expression in BALB/c mouse tumor xenografted with human MDA-MB-231 cells assessed as fold change in remaining c-Myc level at 25 mg/kg, ip administered every 2 days by immunoblotting analysis. It is filed as functional. The gist of the method:
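Female BALB/c nude mice (4–6 weeks) carry subcutaneous MCF7 or MDA-MB-231 grafts (5 × 10^6 cells). MCF7 mice are brushed with E2 (10–2 M) every 2 days. Dosing starts at ~50 mm3: peptide in normal saline, ip every 2 days. Tumour lysates are immunoblotted with β-actin as loading control; repeated three times.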

Data set [16] in a line: Downregulation of BRD4 protein expression in BALB/c mouse tumor xenografted with human MCF7 cells assessed as fold change in remaining BRD4 level at 25 mg/kg, ip administered every 2 days by immunoblotting analysis. It is filed as functional. The gist of the method: as §2
Data set [17] in a line: Downregulation of CCND1 protein expression in human MDA-MB-231 cells assessed as fold change in remaining CCND1 level at 10 uM incubated for 24 hrs by immunoblotting analysis (reference value: 1). It is filed as functional. The gist of the method: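 Cells treated with peptide (10 μM) for 24 h. Lysates in Tris/NaCl/EDTA/1% Triton X-100, run on 10% SDS-PAGE and immunoblotted with ECL detection. β-actin as loading control. Three repeats, quantified against untreated cells.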
In general terms: Immunoblotting shows a protein as a band on a membrane.

Data set [18] in a line: Toxicity in BALB/c mouse xenografted with human MDA-MB-231 cells assessed as change in spleen weight at 12.5 mg/kg, ip administered every 2 days in presence of 50 mg/kg JQ1. It is filed as organism-based. As to conditions: in vivo, 48 h. The gist of the method:
as §4

Regarding `CC[C@H](C)[C@H](NC(=O)[C@H](Cc1ccc(O)cc1)NC(=O)[C@@H]1C[C@@H](O)CN1C(=O)[C@H](C)NC(=O)[C@@H](NC(=O)CCCCCNC(=O)[C@H](CCC(=O)O)NC(=O)CNC(=O)[C@H](CS)NC(=O)[C@H](CCCCN)NC(=O)[C@H](Cc1ccccc1)NC(=O)[C@H](CCCCN)NC(=O)[C@H](CCC(N)=O)NC(=O)[C@H](CC(N)=O)NC(=O)[C@H](CCCNC(=N)N)NC(=O)[C@H](CCCNC(=N)N)NC(=O)[C@H](CCCNC(=N)N)NC(=O)[C@H](CCCNC(=N)N)NC(=O)[C@H](CCC(N)=O)NC(=O)[C@H](CCCNC(=N)N)NC(=O)[C@H](CCCNC(=N)N)NC(=O)[C@H](CCCCN)NC(=O)[C@H](CCCCN)NC(=O)[C@H](CCCNC(=N)N)NC(=O)CNC(=O)[C@@H](N)Cc1ccc(O)cc1)[C@@H](C)CC)C(=O)O` (H-YGRKKRRQRRRRNQKFKCGE[Ahx]IA[Hyp]YI-OH), the outcome in the data set on MCF7 [1], in the data set on MCF7 [2], in the data set on MCF7 [3], in the data set on MCF7 [6], in the data set on MDA-MB-231 [7] and in the data set on Mus musculus [10] was Active. In addition, the outcome in the data set on MCF7 [11] and in the data set with T47D was Active. For the same molecule, in the data set with Mus musculus [4], the result was inactive. Further, the “fold change (FC)” value is given as 0.43 in [5]; 0.13 in data set [14]; 0.44 in [15]; 0.16 in data set [16]; 0.62 in data set [17]. Besides, the inhibition result with BT-549, in the data set on MDA-MB-231 [9] and with MCF7 [13] was “Active” each time. For the same molecule, the Activity result in [8], in [12] and in data set [18] was “Non-Toxic” each time.

Take H-YGRKKRRQRRRRNQKFKCGE-OH: the outcome with MCF7 [1], in the data set with MCF7 [2], with MCF7 [3], in the data set on MCF7 [6], with MDA-MB-231 [7] and in the data set on Mus musculus [10] was Active. Further, the result in the data set on MCF7 [11] and in the data set on T47D was Active. In the data set with Mus musculus [4], the result was inactive. Also, the “fold change (FC)” value in data set [5] was determined as 0.38; in data set [14], 0.38; in data set [15] it was 0.22; in [16], 0.54; in data set [17], 0.67. In addition, the inhibition result with BT-549, in the data set with MDA-MB-231 [9] and with MCF7 [13] was “Active” each time. For the same molecule, the Activity result in [8], in data set [12] and in data set [18] was “Non-Toxic” throughout.
